Results reported in ChEMBL document CHEMBL2401720, “Synthesis and structure-activity relationship studies of O-biphenyl-3-yl carbamates as peripherally restricted fatty acid amide hydrolase inhibitors” (J Med Chem, 2013).
Activity calls are given as the source filed them. No cut-off for these calls is given here.

Key:
[1] = system: Mus musculus; assay: In vivo inhibition of FAAH in sc dosed Swiss Webster mouse brain using [3H]-ethanolamine as substrate after 1 hr by liquid scintillation counting analysis; assay type: functional, organism-based
[2] = system: Mus musculus; assay: In vivo inhibition of FAAH in Swiss Webster mouse liver using [3H]-ethanolamine as substrate at 1 mg/kg, ip after 1 hr by liquid scintillation counting analysis relative to control; assay type: functional; details: route intraperitoneal
[3] = system: Mus musculus; assay: In vivo inhibition of FAAH in ip dosed Swiss Webster mouse brain using [3H]-ethanolamine as substrate after 1 hr by liquid scintillation counting analysis; assay type: functional
[4] = system: Mus musculus; assay: In vivo inhibition of FAAH in Swiss Webster mouse brain using [3H]-ethanolamine as substrate at 40 mg/kg, sc after 1 hr by liquid scintillation counting analysis in presence of Abcg2 inhibitor Ko-143; assay type: functional, organism-based; set-up: dose 40 mg/kg
[5] = system: Mus musculus; assay: In vivo inhibition of FAAH in Swiss Webster mouse brain using [3H]-ethanolamine as substrate at 1 mg/kg, ip after 1 hr by liquid scintillation counting analysis relative to control; assay type: functional; details: route intraperitoneal
[6] = molecular target: T1, Fatty-acid amide hydrolase 1 (Rattus norvegicus, UniProt P97612); assay: Inhibition of Wistar rat brain FAAH using [3H]-ethanolamine as substrate preincubated for 20 mins followed by substrate addition by liquid scintillation counting analysis
T1 sequence (P97612 whole entry): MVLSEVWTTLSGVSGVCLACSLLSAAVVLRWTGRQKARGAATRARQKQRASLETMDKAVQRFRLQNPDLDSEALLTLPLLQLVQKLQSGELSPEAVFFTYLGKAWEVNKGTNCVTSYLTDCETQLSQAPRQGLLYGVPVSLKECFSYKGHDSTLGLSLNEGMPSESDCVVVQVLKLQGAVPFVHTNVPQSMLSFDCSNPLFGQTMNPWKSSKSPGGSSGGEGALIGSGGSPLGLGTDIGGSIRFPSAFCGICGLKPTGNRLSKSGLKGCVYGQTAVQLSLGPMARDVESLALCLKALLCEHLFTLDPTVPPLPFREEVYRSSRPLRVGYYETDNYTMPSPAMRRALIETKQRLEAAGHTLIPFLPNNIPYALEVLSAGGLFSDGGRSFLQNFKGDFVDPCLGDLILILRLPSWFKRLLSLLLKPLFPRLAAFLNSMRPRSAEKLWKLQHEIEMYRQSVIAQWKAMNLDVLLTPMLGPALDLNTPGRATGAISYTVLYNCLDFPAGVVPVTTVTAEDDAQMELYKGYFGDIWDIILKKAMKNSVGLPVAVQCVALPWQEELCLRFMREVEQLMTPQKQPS
Method in brief: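 FAAH source was the membrane homogenate of Wistar rat brain (50 μg protein). It was preincubated with inhibitor for 20 min at 37°C, then incubated 30 min at 37°C in Tris 50 mM pH 7.5 with 0.05% fatty acid-free BSA, 10 μM anandamide and anandamide[ethanolamine-3H]. The reaction was stopped with chloroform/methanol (1:1), and aqueous-layer radioactivity was counted by liquid scintillation to give IC50.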

[7] = system: Mus musculus; assay: In vivo inhibition of FAAH in ip dosed Swiss Webster mouse peripheral tissue; assay type: functional
[8] = system: Mus musculus; assay: In vivo inhibition of FAAH in Swiss Webster mouse brain using [3H]-ethanolamine as substrate at 25 mg/kg, sc after 1 hr by liquid scintillation counting analysis in presence of Abcg2 inhibitor Ko-143; assay type: functional, organism-based; set-up: dose 25 mg/kg
Method in brief: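 Adult male Swiss-Webster mice (25-30 g) got Ko-143 (15 mg/kg, i.p., in saline/PEG400/Tween80 18:1:1 with 30% DMSO) 20 min before a single s.c. dose of inhibitor in the same vehicle without DMSO. Brain taken 1 h later and homogenate supernatant (1000 × g) assayed: 37°C, 30 min, pH 7.5 Tris, 0.05% BSA, 10 μM anandamide plus [ethanolamine-3H]anandamide, aqueous-phase scintillation counting; mean ± s.e.m., n = 3-4.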

[9] = system: Mus musculus; assay: In vivo inhibition of FAAH in ip dosed Swiss Webster mouse liver; assay type: functional
[10] = system: Mus musculus; assay: In vivo inhibition of FAAH in Swiss Webster mouse brain using [3H]-ethanolamine as substrate at 75 mg/kg, sc after 1 hr by liquid scintillation counting analysis; assay type: functional, organism-based; set-up: dose 75 mg/kg

SMILES | inhibition [1] | inhibition in vivo at 1 mg/kg [2] [%] | ED50 [3] [mg/kg] | inhibition [4] | inhibition in vivo at 1 mg/kg [5] [%] | IC50 [6] [nM] | ED50 [7] [mg/kg] | inhibition [8] | ED50 [9] [mg/kg] | inhibition [10]
NC(=O)c1cccc(-c2cc(O)cc(OC(=O)NC3CCCCC3)c2)c1 | Dose-dependent effect | 89.5 | 75 | Active | -4.2 |  |  |  |  | 
CC(O)c1cccc(-c2cc(OC(=O)NC3CCCCC3)ccc2O)c1 (stereo not given) |  | 80.9 |  |  | 89.6 | 2 |  |  |  | 
NC(=O)c1cccc(-c2cc(OC(=O)NC3CCCCC3)ccc2O)c1 | Dose-dependent effect | 91.7 | 40 |  | -3 |  | 0.2 | Active | 0.2 | 
NC(=O)c1cccc(-c2cc(OC(=O)NC3CCCCC3)ccc2C(=O)O)c1 | Dose-dependent effect | 86.3 |  | inactive | -2.1 |  |  |  |  | inactive
